Results: ChEMBL document CHEMBL4118202, “Chiral analogues of (+)-cyclazosin as potent α1B-adrenoceptor selective antagonist” (Bioorg Med Chem, 2018)

Key:
[1] = target: T1, Alpha-1B adrenergic receptor (Rattus norvegicus) (UniProt P15823); assay: Antagonist activity at alpha1B adrenergic receptor in Wistar rat spleen assessed as inhibition of phenylephrine-induced contraction incubated for 30 mins in presence of beta-adrenoceptor blocker propranolol hydrochloride; type: functional
T1 sequence (whole entry): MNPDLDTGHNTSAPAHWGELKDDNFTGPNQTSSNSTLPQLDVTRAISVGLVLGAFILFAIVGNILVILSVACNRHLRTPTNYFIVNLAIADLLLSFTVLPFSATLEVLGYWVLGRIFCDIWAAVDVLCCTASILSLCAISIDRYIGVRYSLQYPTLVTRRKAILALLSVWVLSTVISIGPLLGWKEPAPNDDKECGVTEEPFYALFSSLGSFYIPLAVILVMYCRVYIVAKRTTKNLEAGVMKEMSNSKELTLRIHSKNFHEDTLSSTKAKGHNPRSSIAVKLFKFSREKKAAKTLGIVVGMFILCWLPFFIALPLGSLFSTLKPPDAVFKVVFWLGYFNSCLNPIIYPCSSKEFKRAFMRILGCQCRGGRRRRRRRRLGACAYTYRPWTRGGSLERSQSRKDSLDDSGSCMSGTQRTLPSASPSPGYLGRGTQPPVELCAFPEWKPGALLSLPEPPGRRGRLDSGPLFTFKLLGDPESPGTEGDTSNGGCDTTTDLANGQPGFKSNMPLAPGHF
Method in brief: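 Spleen bisected longitudinally into strips in Krebs with propranolol 4 μM, held at 1 g and equilibrated 2 h. Two isometric cumulative phenylephrine curves, each followed by 30 min washing. Third curve after 30 min vehicle or antagonist. Potency as pA2 (Schild) or pKB at one concentration (van Rossum). Responses as % of control maximum; n ≥ 4.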

[2] = target: T2, Alpha-1B adrenergic receptor (Homo sapiens, UniProt P35368); assay: Binding affinity to human alpha1B adrenergic receptor
T2 sequence (P35368 whole entry): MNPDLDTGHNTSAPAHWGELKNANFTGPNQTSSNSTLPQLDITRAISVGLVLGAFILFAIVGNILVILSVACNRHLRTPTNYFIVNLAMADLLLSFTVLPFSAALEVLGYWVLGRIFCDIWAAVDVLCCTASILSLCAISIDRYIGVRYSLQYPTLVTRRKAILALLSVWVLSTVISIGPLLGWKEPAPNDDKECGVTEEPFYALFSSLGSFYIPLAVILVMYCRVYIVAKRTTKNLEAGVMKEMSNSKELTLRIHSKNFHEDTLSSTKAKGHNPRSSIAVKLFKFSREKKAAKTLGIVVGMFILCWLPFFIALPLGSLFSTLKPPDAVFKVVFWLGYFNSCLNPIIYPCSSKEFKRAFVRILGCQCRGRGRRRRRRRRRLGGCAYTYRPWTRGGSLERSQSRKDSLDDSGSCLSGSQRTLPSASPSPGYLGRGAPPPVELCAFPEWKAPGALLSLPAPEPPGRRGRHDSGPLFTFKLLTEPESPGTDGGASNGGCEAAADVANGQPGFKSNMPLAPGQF

[3] = target: T3, Alpha-1D adrenergic receptor (Homo sapiens, UniProt P25100); assay: Displacement of [3H]prazosin from human alpha1D adrenergic receptor expressed in CHO cell membranes after 30 mins by rapid filtration method
T3 sequence (P25100 whole entry): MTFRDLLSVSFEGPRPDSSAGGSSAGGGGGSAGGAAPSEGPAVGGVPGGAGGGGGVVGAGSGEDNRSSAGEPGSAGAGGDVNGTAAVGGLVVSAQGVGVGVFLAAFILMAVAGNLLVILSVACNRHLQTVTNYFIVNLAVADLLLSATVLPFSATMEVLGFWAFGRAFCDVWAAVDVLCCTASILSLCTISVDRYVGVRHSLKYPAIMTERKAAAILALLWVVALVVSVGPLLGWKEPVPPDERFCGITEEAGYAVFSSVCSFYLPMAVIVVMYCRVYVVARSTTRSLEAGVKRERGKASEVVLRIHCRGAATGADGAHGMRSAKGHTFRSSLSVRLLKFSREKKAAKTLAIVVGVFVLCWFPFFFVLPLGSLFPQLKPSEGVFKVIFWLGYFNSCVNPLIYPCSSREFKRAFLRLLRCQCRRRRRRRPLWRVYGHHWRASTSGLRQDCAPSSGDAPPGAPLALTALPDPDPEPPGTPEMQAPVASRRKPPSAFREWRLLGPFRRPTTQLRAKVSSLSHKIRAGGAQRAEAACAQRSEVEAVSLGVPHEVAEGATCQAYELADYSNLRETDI
Method in brief: (§1)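 Membranes (30 μg protein) from CHO cells stably transfected with the human α1a, α1b or α1d receptor. Incubated 30 min at 25 °C in 50 mM Tris-HCl pH 7.4 with 0.1–0.4 nM [3H]prazosin and competitor 1 pM–10 μM. Nonspecific binding defined by 10 μM phentolamine. Stopped by rapid filtration through PEI-treated filters. IC50 converted to Ki by Cheng-Prusoff; pKi from 2–3 experiments in triplicate.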

[4] = target: T4, Alpha-1A adrenergic receptor (Rattus norvegicus, UniProt P43140); assay: Antagonist activity at alpha1A adrenergic receptor in Wistar rat prostatic rat vas deferens assessed as inhibition of noradrenaline-induced contraction preincubated for 30 mins followed by noradrenaline addition measured after 45 mins in presence of cocaine hydrochloride; type: functional; conditions: read-out: pA2 (converted)
T4 sequence (P43140 whole entry): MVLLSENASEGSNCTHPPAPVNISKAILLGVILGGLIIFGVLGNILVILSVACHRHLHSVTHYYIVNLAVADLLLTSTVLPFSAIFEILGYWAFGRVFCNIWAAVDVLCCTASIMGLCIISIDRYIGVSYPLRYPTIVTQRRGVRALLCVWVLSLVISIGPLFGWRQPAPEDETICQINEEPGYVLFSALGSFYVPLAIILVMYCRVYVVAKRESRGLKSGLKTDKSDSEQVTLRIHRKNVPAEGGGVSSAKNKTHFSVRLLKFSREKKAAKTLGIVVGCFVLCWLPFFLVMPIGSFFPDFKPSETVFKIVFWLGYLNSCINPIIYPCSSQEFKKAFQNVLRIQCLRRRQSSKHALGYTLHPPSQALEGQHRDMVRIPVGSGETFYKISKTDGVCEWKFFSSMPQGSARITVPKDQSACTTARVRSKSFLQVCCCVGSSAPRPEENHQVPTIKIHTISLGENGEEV
Method in brief: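 Prostatic rat vas deferens, 2 cm portions, held at 0.35 g in Tyrode (pH 7.4, 37 °C, 95% O2/5% CO2). Cocaine 10 μM added 20 min before the agonist. Tissue equilibrated 45 min and primed twice with 10 μM noradrenaline. Isotonic cumulative noradrenaline curves were run before and after 30 min antagonist. pA2 came from Schild plots (≥3 concentrations); otherwise pKB (van Rossum). n ≥ 4.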

[5] = target: T2, Alpha-1B adrenergic receptor; assay: Displacement of [3H]prazosin from human alpha1B adrenergic receptor expressed in CHO cell membranes after 30 mins by rapid filtration method; method in brief: as §1
[6] = target: T5, Alpha-1A adrenergic receptor (Homo sapiens, UniProt P35348); assay: Displacement of [3H]prazosin from human alpha1A adrenergic receptor expressed in CHO cell membranes after 30 mins by rapid filtration method; method in brief: as §1
T5 sequence (P35348 whole entry): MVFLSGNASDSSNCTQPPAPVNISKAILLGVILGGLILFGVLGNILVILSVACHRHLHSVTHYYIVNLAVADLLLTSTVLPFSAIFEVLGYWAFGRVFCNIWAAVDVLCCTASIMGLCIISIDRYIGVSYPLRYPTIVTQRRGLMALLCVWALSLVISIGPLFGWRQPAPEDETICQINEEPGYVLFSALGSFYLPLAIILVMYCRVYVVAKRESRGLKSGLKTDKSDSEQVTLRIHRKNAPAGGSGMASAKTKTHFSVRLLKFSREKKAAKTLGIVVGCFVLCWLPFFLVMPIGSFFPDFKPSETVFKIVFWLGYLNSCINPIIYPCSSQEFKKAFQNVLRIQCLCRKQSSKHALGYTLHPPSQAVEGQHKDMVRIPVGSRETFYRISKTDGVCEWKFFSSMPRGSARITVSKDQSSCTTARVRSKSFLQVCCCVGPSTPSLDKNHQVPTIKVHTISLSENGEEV

Structure (SMILES) | pKb [1] | Ki [2] [nM] | Ki [3] [nM] | Kb [4] [nM] | Ki [5] [nM] | Ki [6] [nM]
COc1cc2nc(N3CCN(C(=O)c4ccco4)[C@H]4CCCC[C@H]43)nc(N)c2cc1OC [CYCLAZOSIN] | 8.86 | 0.135 to 0.692 |  |  |  | 
COc1cc2nc(N3CCN(C(=O)c4ccco4)[C@@H]4CCCC[C@@H]43)nc(N)c2cc1OC | 9.67 |  | 0.0603 | 0.589 | 0.0708 | 0.589
